Data set [1] concerns the target T1, P2Y purinoceptor 1 (Homo sapiens, UniProt P47900). The data set is described as follows: Antagonist activity at P2Y1 receptor in platelet-enriched human plasma assessed as 10 uM ADP-induced platelet aggregation at 40 uM preincubated for 1 min followed by ADP induction measured at 5 mins by aggregometric analysis. The class given is cell-free.
Data set [2] has as its target T1, P2Y purinoceptor 1. In words: Antagonist activity at P2Y1 receptor in washed human platelets assessed as 1 uM 2-methylthio-ADP-induced calcium flux by FLIPR assay. The class given is functional. A general note: Calcium flux is commonly read through the fluorescence of an indicator in the cells.
A short description of data set [3]: Metabolic stability in human liver microsomes assessed as compound remaining at 0.5 uM after 10 mins. The class given is ADME. Conditions: read-out: Stability. A digest of the protocol:
(§1)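 Compound at 0.5 μM incubated 10 min with 1 mg/mL human, rat or mouse liver microsomes; percentage of parent remaining reported.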
Background: Liver microsomes are a subcellular fraction often used to study metabolism.

Data set [4] is described as follows: Metabolic stability in rat liver microsomes assessed as compound remaining at 0.5 uM after 10 mins. The class given is ADME. The settings on record: read-out: Stability. An outline of the steps: as §1
The nature of data set [5]: Metabolic stability in mouse liver microsomes assessed as compound remaining at 0.5 uM after 10 mins. It is filed as ADME. Conditions: read-out: Stability. An outline of the steps: as §1
Data set [6] can be described thus: Clearance in rat at 0.5 mg/kg by cassette dosing method. It is filed as ADME, organism-based. The arrangement: dose 0.5 mg/kg. Conditions: in vivo.
The nature of data set [7]: Volume of distribution at steady state in rat at 0.5 mg/kg by cassette dosing method. It is filed as ADME, organism-based. Also on record: dose 0.5 mg/kg. The settings on record: in vivo, read-out: Vdss.
Data set [8] in a line: Oral bioavailability in rat at 0.5 mg/kg by cassette dosing method. It is filed as ADME, organism-based. The settings on record: in vivo.
Data set [9] relates to Oryctolagus cuniculus. The data set is described as follows: Antithrombotic activity in rabbit model of electrically-induced carotid artery thrombosis assessed as reduction in thrombus formation dosed 30 mins before electrical stimulation. The class given is functional, organism-based.
In data set [10] the test system is Oryctolagus cuniculus. The data set is described as follows: Induction of bleeding time in rabbit model of electrically-induced carotid artery thrombosis at 80% antithrombotic dose administered 30 mins before electrical stimulation (reference value: 1 +/- 0.05). It is filed as organism-based. Conditions: in vivo, 0.5 h.

The results in this text go back to ChEMBL document CHEMBL3352472, “Discovery of 4-aryl-7-hydroxyindoline-based P2Y1 antagonists as novel antiplatelet agents” (J Med Chem, 2014).

Active and inactive are the calls of the source. No cut-off for these calls is given here.

T1 sequence (P47900 whole entry): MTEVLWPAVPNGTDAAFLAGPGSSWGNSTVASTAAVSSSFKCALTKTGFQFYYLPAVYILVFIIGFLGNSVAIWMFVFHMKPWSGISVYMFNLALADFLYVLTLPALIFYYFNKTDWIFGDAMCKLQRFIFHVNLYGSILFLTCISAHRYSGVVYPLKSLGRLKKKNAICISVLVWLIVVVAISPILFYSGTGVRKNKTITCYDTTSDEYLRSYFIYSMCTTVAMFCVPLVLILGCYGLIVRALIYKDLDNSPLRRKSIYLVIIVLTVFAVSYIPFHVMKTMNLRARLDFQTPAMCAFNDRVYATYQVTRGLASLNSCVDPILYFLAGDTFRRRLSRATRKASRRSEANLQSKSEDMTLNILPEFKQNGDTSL

What is called inhibition is the percentage by which the read-out fell short of the control. As for `CC1(C(=O)O)CN(c2ccccc2NC(=O)Nc2nc3ccc(Cl)nc3s2)c2c(O)ccc(Cl)c21` (centres undefined), the inhibition on P2Y purinoceptor 1 [1] is 90%.
As usually defined, the IC50 is the concentration at which inhibition is half-maximal. Turning to `CCOC(=O)C1(C)CN(c2ccccc2NC(=O)Nc2ccc(OC(F)(F)F)cc2)c2c(O)ccc(Cl)c21` (centres undefined), the IC50 at P2Y purinoceptor 1 [2] stood at 0.09 nM.
By clearance is commonly meant a measure of how efficiently the substance is removed, as volume per time. Low readings indicate inefficient removal, high ones efficient removal. Broadly, the bioavailability is dose-corrected exposure relative to a reference, in per cent. Higher therefore signals much systemic uptake. Consider `CC(C)(C)CN1CCC2(CC1)CN(c1ccccc1NC(=O)Nc1ccc(OC(F)(F)F)cc1)c1c(O)cc(F)c(-c3ccc(Cl)cc3)c12`, for which the half-inhibitory concentration (IC50) on P2Y purinoceptor 1 [2] stood at 0.16 nM. In addition, the results for the remaining at 10 min, 0.5 µM in [3], in data set [4] and in data set [5] were 78%, 72% and 74%, respectively. In data set [6], this compound returned a clearance of 3.7 mL/min/kg. Besides, the Vd in [7] was found to be 1.3 L/kg. Also, the bioavailability in data set [8] was 15%.
For `CC1(C)CN(c2ccccc2NC(=O)Nc2ccc(OC(F)(F)F)cc2)c2c(O)ccc(-c3ccc(F)cc3F)c21`, the IC50 at P2Y purinoceptor 1 [2] is 0.52 nM. Besides, the remaining at 10 min, 0.5 µM in data set [3] came out at 81%; in data set [4], 72%; in [5], 79%.
The corresponding values for `CC1(C)CN(c2ccccc2NC(=O)Nc2ccc(OC(F)(F)F)cc2)c2c(O)cc(F)c(-c3ncc(F)cn3)c21` are 0.3 nM, 41%, 61% and 42%.
In the same order, the values of `CC1(C)CN(c2ccccc2NC(=O)Nc2ccc(OC(F)(F)F)cc2)c2c(O)cc(F)c(-c3ccc(C(F)(F)F)cn3)c21` are 0.57 nM, 100%, 97% and 65%.
Turning to `CC1(C)CN(c2ccccc2NC(=O)Nc2ccc(OC(F)(F)F)cc2)c2c(O)cc(F)c(-c3ccc(F)cc3)c21`, the IC50 at P2Y purinoceptor 1 [2] amounted to 0.23 nM. For the same compound, the remaining at 10 min, 0.5 µM in [3] was determined as 73%; in data set [4], 84%; in data set [5] it was 77%.
Turning to `CC1(C)CN(c2ccccc2NC(=O)Nc2csc(Cl)n2)c2c(O)ccc(-c3ccc(F)cc3)c21`, on P2Y purinoceptor 1 [2], the 50% inhibitory concentration (IC50) was determined as 0.03 nM. The remaining at 10 min, 0.5 µM stood at 80% in [3], 0% in data set [4] and 75% in [5].
In the case of `CC(=O)Oc1cc2c(s1)CCN(C(C(=O)C1CC1)c1ccccc1F)C2` (centres undefined), the inhibition entry with Oryctolagus cuniculus [9] was “Active”. Besides, the “fold change (FC)” value with Oryctolagus cuniculus [10] came out at 6.
With `CC1(CO)CN(c2ccccc2NC(=O)Nc2nc3ccc(Cl)nc3s2)c2c(O)ccc(Cl)c21` (centres undefined), the inhibition at P2Y purinoceptor 1 [1] turned out to be 72%.
As for `CCOC(=O)C1(C)CN(c2ccccc2NC(=O)Nc2nc3ccc(Cl)nc3s2)c2c(O)ccc(Cl)c21` (centres undefined), on P2Y purinoceptor 1 [2], the IC50 amounted to 0.05 nM. The remaining at 10 min, 0.5 µM came to 47% in data set [3], 14% in [4] and 54% in data set [5].
The corresponding values for `CC1(C)CN(c2ccccc2NC(=O)Nc2ccc(OC(F)(F)F)cc2)c2c(O)ccc(-c3cccc(F)c3)c21` are 0.15 nM, 67%, 59% and 56%.
For `CC1(C)CN(c2ccccc2NC(=O)Nc2ccc(OC(F)(F)F)cc2)c2c(O)cc(F)c(-c3cnc(Cl)cn3)c21`, the results for the remaining at 10 min, 0.5 µM in [3], in data set [4] and in data set [5] were 77%, 83% and 67%, respectively.
As to `CC1(CC(F)(F)F)CN(c2ccccc2NC(=O)Nc2ccc(OC(F)(F)F)cc2)c2c(O)ccc(Cl)c21` (centres undefined), the IC50 on P2Y purinoceptor 1 [2] amounted to 1.96 nM. The remaining at 10 min, 0.5 µM came to 79% in data set [3], 58% in [4] and 66% in data set [5].
In the same order, the values of `CC1(C)CN(c2ccccc2NC(=O)Nc2ccc(OC(F)(F)F)cc2)c2c(O)c(F)cc(-c3ccc(F)cc3)c21` are 0.45 nM, 80%, 71% and 66%.
In the same order, the values of `CC1(C)CN(c2ccccc2NC(=O)Nc2ccc(OC(F)(F)F)cc2)c2c(O)cc(F)c(-c3ccc(C(F)(F)F)nc3)c21` are 0.51 nM, 68%, 69% and 73%.
In the same order, the values of `Cc1nc(NC(=O)Nc2ccccc2N2CC(C)(C)c3c(-c4ccc(F)cc4)ccc(O)c32)cs1` are 0.08 nM, 95%, 55% and 52%.
For `CC1(C)CN(c2ccccc2NC(=O)Nc2ccc(OC(F)(F)F)cc2)c2c(O)ccc(-c3ccc(F)c(F)c3)c21`, on P2Y purinoceptor 1 [2], the IC50 was 1.8 nM. Besides, the remaining at 10 min, 0.5 µM in data set [3] amounted to 90%; in data set [4], 81%; in [5] it was 66%.
As to `CC(C)(C)CN1CCCC1c1ccc(NC(=O)Nc2ccccc2N2CC(C)(C)c3c(-c4ccc(F)cc4)ccc(O)c32)cc1` (centres undefined), the IC50 at P2Y purinoceptor 1 [2] came to 0.04 nM. The remaining at 10 min, 0.5 µM was 45% in data set [3], 34% in data set [4] and 52% in [5].
With `CC1(C)CN(c2ccccc2NC(=O)Nc2ccc(OC(F)(F)F)cc2)c2c(O)cc(F)c(-c3cc(F)nc(F)c3)c21`, the 50% inhibitory concentration (IC50) on P2Y purinoceptor 1 [2] stood at 0.47 nM. The remaining at 10 min, 0.5 µM in [3] came out at 75%; in [4], 80%; in [5] it was 75%.
With `CNC(=O)C1(C)CN(c2ccccc2NC(=O)Nc2nc3ccc(F)cc3s2)c2c(O)ccc(Cl)c21` (centres undefined), on P2Y purinoceptor 1 [1], the inhibition is 46%. For the same compound, the remaining at 10 min, 0.5 µM in data set [3] is 16%; in data set [4] it was 5%; in [5] it was 16%.
Take `CC1(C)CN(c2ccccc2NC(=O)Nc2ccc(OC(F)(F)F)cc2)c2c(O)ccc(Cl)c21`: the IC50 at P2Y purinoceptor 1 [2] was found to be 0.39 nM. The remaining at 10 min, 0.5 µM in data set [3] was found to be 66%; in [4], 57%; in data set [5] it was 58%.
The corresponding values for `CC1(C)CN(c2ccccc2NC(=O)Nc2ccc(OC(F)(F)F)cc2)c2c(O)ccc(-c3ccccc3)c21` are 0.37 nM, 76%, 67% and 48%.
The corresponding values for `CC1(C)CN(c2ccccc2NC(=O)Nc2ccc(OC(F)(F)F)cc2)c2c(O)ccc(-c3ccccc3F)c21` are 0.37 nM, 62%, 54% and 48%.
Turning to `CC1(C)CN(c2ccccc2NC(=O)Nc2ccc(OC(F)(F)F)cc2)c2c(O)ccc(-c3ccc(F)cc3)c21`, the IC50 on P2Y purinoceptor 1 [2] turned out to be 0.33 nM. For the same compound, the remaining at 10 min, 0.5 µM in data set [3] amounted to 87%; in [4], 89%; in data set [5], 83%.
In the same order, the values of `CC1(C)CN(c2ccccc2NC(=O)Nc2ccc(OC(F)(F)F)cc2)c2c(O)cc(F)c(-c3ccc(Cl)s3)c21` are 2.3 nM, 92%, 79% and 88%.
On to `CC1(C)CN(c2ccccc2NC(=O)Nc2ccc(OC(F)(F)F)cc2)c2c(O)ccc(-c3ccc(C(F)(F)F)cc3)c21`, for which, on P2Y purinoceptor 1 [2], the IC50 was 1.51 nM. For the same compound, the results for the remaining at 10 min, 0.5 µM in data set [3], in [4] and in [5] were 96%, 94% and 89%, respectively.
The corresponding values for `CC1(C)CN(c2ccccc2NC(=O)Nc2ccc(OC(F)(F)F)cc2)c2c(O)ccc(-c3cc(F)cc(F)c3)c21` are 0.57 nM, 63%, 59% and 64%.
In the case of `CC(C)CN1CCCC1c1ccc(NC(=O)Nc2ccccc2N2CC(C)(C)c3c(-c4ccc(F)cc4)ccc(O)c32)cc1` (centres undefined), the IC50 on P2Y purinoceptor 1 [2] turned out to be 0.02 nM. Moreover, the remaining at 10 min, 0.5 µM is 58% in [3], 39% in data set [4] and 53% in data set [5]. Besides, the clearance in [6] is 34 mL/min/kg. Further, the Vd in data set [7] turned out to be 9.8 L/kg. Moreover, the bioavailability in data set [8] turned out to be 4%.
As to `CC(C)(C)CN1CCC2(CC1)CN(c1ccccc1NC(=O)Nc1ccc(OC(F)(F)F)cc1)c1c(O)cc(F)c(-c3ccc(F)cc3)c12`, the IC50 on P2Y purinoceptor 1 [2] worked out at 0.09 nM. For the same compound, the remaining at 10 min, 0.5 µM in data set [3] turned out to be 81%; in [4] it was 80%; in [5] it was 67%. The compound further had a clearance in data set [6] of 4.2 mL/min/kg. For the same compound, the Vd in data set [7] was found to be 1 L/kg. In data set [8], this compound returned a bioavailability of 17%.
For the compound `CC1(C)CN(c2ccccc2NC(=O)Nc2nc3ccc(Cl)nc3s2)c2c(O)ccc(Cl)c21`, the IC50 at P2Y purinoceptor 1 [2] stood at 0.14 nM.
Take `CC1(C)CN(c2ccccc2NC(=O)Nc2ccc(OC(F)(F)F)cc2)c2c(O)c(F)cc(-c3ccc(Cl)cc3)c21`: the remaining at 10 min, 0.5 µM came out at 88% in data set [3], 100% in data set [4] and 80% in data set [5].
`CC1(C)CN(c2ccccc2NC(=O)Nc2nc3ccc(Cl)nc3s2)c2c(O)ccc(-c3ccc(F)cc3)c21`: the IC50 at P2Y purinoceptor 1 [2] was found to be 0.13 nM. For the same compound, the remaining at 10 min, 0.5 µM was 75% in data set [3], 74% in data set [4] and 65% in data set [5].
The corresponding values for `CC1(C)CN(c2ccccc2NC(=O)Nc2ccc(OC(F)(F)F)cc2)c2c(O)ccc(-c3ccc(Cl)cc3)c21` are 0.13 nM, 84%, 83% and 78%.
